High-throughput results as filed in PubChem BioAssay.
NR3A LBD binder – modulates the human NR3A ligand-binding domain; NR3A LBD differential scanning fluorimetry, Tm shift; 0% = protein alone, 100% = glycine-bound protein; Tm shift relative to glycine control, % at 25 µM; 2.5% of 340,000 active;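 active = melting temperature shift of at least 10% of the positive control shift, at one fixed dose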
UCH37 DUB inh – inhibitors of human deubiquitinating enzyme UCH37 | Q9Y5K5 | purified proteasome/UCH37, Ub-AMC cleavage fluorescence | inhibition, % (no concentration beside the values) | 0.33% of 330,000 active;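 active = mean inhibition over replicate wells above about 20%, limit read from the data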;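 also: 0% = compound-free wells with enzyme and 100% = wells lacking proteasome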
Target sequence (Q9Y5K5 whole entry, looked up): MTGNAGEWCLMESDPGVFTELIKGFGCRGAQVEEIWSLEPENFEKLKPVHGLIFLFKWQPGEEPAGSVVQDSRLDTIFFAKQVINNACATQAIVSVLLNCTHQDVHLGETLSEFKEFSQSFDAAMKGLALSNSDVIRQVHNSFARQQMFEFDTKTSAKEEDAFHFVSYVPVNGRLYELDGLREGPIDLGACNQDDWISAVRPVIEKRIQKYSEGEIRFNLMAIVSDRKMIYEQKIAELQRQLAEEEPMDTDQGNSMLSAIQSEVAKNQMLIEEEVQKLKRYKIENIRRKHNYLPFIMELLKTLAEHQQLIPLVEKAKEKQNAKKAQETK
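Material: human UCH37 enzyme supplied as purified proteasome complex / Amount: 0.15 nM proteasome as dispensed / Buffer or medium: pH 7.4 Tris-HCl (50 mM) with ovalbumin, ATP-MgCl2, DTT / Times: preincubation 30 min, reaction 25 min, room temperature / Technique: AMC fluorescence from Ub-AMC cleavage, excitation 355 nm, emission 460 nm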
ATG4B inh – ATG4B (human) cysteine protease inhibition; Q9Y4P1; ATG4B cleavage of LC3-PLA2, NBD-HPC fluorescence, 1 h; inhibition, % at 8.33 µM; 0.51% of 340,000 active; AID 504462; in the data active = inhibition above about 40%
NadD inh – inhibitors of Staphylococcus aureus NadD. purified NadD enzyme, colorimetric absorbance read-out. inhibition, % at 20 µM. 0.78% of 360,000 active. AID 602399; in the data active = inhibition above about 26%
SENP1 inh – blocks the human SENP1 SUMO protease catalytic domain | inhibition, % at 10 µM | recombinant SENP1 catalytic domain, CyPet-SUMO1-YPet FRET cleavage | 0.21% of 360,000 active;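 active = inhibition at least 30% at 10 µM, raw YFP signal under a set limit, fluorescence ratio 0.5 to 1.5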;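 also: 0% = enzyme with DMSO and 100% = no enzyme wells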
Target sequence (Q9P0U3 419-644 limits assumed): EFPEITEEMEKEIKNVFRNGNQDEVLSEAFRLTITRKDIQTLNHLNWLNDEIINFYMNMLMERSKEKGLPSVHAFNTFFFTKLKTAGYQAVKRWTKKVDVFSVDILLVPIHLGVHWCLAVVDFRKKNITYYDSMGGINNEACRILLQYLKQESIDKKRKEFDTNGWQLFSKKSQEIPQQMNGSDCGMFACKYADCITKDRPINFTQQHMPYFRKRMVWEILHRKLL
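Test system: hSENP1 catalytic domain, recombinant; Amount: 20 pM final SENP1 enzyme; Medium: Tris pH 8 buffer plus EDTA, NaCl, BME, BSA, NP40, catalase; Schedule: 50 min enzyme reaction, room temperature, light-protected; Technique: FRET fluorescence in CFP and YFP emission channels; Controls: no-enzyme wells low, DMSO-plus-enzyme wells high control.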
Starred values were filed as active, the others as inactive. The list is not random: actives were taken first. Their share in the collection is about 3.6%.

`COc1ccc(N2C(=O)/C(=C/c3cccnc3)NC2=S)cc1` gave NR3A LBD binder 0.6, ATG4B inh 5.6, NadD inh -2.7 and SENP1 inh -1.0.
Screening CCCCN(C(=O)COC(=O)COc1c(C)cc(C)cc1C)c1c(N)n(CCC)c(=O)[nH]c1=O returned NR3A LBD binder 32.1*, UCH37 DUB inh 1.0, ATG4B inh -15.5, NadD inh -0.7 and SENP1 inh -1.4.
COc1ccc(-c2cc(=O)[nH][nH]2)cc1OC was read as NR3A LBD binder 12.7*, UCH37 DUB inh 10.7, ATG4B inh 0.5, NadD inh -10.4 and SENP1 inh 0.9.
For CC(=NNC(=O)c1ccncc1)c1ccc2c(c1)OCO2 the results were UCH37 DUB inh 7.5.
CC(C)(C)c1cc(NCc2ccccn2)n2ncc(-c3ccc(Cl)cc3)c2n1 was read as NR3A LBD binder 13.1*, UCH37 DUB inh inactive, ATG4B inh -8.6, NadD inh 1.8 and SENP1 inh -0.2.
For COc1ccc(/C=N\NC(=O)c2ccccc2[N+](=O)[O-])cc1COc1c(F)c(F)c(F)c(F)c1F the results were NR3A LBD binder 10.0*, ATG4B inh -3.1, NadD inh 0.1 and SENP1 inh 0.7.
Screening O=[N+]([O-])c1cccc(C=NNC2=NCCCCC2)c1 returned UCH37 DUB inh 0.2.
CC(C)c1c(O)ccc2c1CC[C@H]1C(C)(C)CCC[C@]21C was read as NR3A LBD binder 22.2*, ATG4B inh 6.1, NadD inh 2.3 and SENP1 inh -2.3.
Screening CN(C)C(/C=C/Nc1ccc([N+](=O)[O-])cc1)=C(C#N)C#N returned NR3A LBD binder 17.9*, UCH37 DUB inh 5.9, ATG4B inh -4.7, NadD inh -2.8 and SENP1 inh -8.6.
`Cc1cc(C)n(CC(=O)NN=Cc2ccc([N+](=O)[O-])s2)n1` gave UCH37 DUB inh 12.8.
COc1cccc(C(=O)COc2ccc3c(C)cc(=O)oc3c2)c1 was read as NR3A LBD binder 0.0, UCH37 DUB inh -2.8, ATG4B inh -1.4, NadD inh -2.2 and SENP1 inh -1.1.
`Cc1n[nH]c(=O)nc1NN=Cc1ccc(O)c([N+](=O)[O-])c1` gave UCH37 DUB inh 20.9*.
`Cc1cccn2c(=O)c3cc(C#N)c(=NC(=O)c4ccco4)n(Cc4ccco4)c3nc12` gave NR3A LBD binder 5.9, ATG4B inh -9.9, NadD inh 16.0 and SENP1 inh -37.3.
Screening CN(C)C=Nn1cnc2ccccc2c1=O returned UCH37 DUB inh 0.7.
Screening Cc1ccc(N2C(=O)C(Cl)=C(NCCO)C2=O)c(C)c1 returned NR3A LBD binder 361.4*, UCH37 DUB inh 3.6, ATG4B inh 4.9, NadD inh -0.7 and SENP1 inh 5.6.
S=c1[nH]nc(-c2ccncc2)n1N=Cc1cn(-c2ccccc2)nc1-c1ccccc1 was read as UCH37 DUB inh 3.9.
Screening Cc1[nH]nc(-c2ccc(O)cc2O)c1-c1ccc(Cl)cc1 returned NR3A LBD binder 22.7*, UCH37 DUB inh 3.6, ATG4B inh -3.0, NadD inh 1.0 and SENP1 inh -1.1.
CN(/N=C/c1ccc(-c2ccc([N+](=O)[O-])cc2)o1)c1ccccc1 was read as NR3A LBD binder 12.9*, ATG4B inh 8.4, NadD inh -3.4 and SENP1 inh 47.6.
`CCN(CC)c1ccc(C=NNC(=O)Nc2nonc2N)cc1` gave UCH37 DUB inh -19.3.
`O=C(CSc1nnc2c(n1)[nH]c1ccc(F)cc12)N1CCOCC1` gave NR3A LBD binder 1.9, UCH37 DUB inh 6.8, ATG4B inh 1.6, NadD inh 2.9 and SENP1 inh -1.0.
Screening O=[N+]([O-])c1ccc(C=NNc2nc(N3CCCCCC3)nc(N3CCCCCC3)n2)o1 returned UCH37 DUB inh 4.6.
`CC(=O)Nc1sc(NN=Cc2cccc(Cl)c2)nc1-c1cccs1` gave UCH37 DUB inh -33.6.
Screening CC(=NNC(=O)c1cccc([N+](=O)[O-])c1)c1cccc(NC(=O)C2CC2)c1 returned UCH37 DUB inh 4.0.
For O=C(N/N=C/c1cccc([N+](=O)[O-])c1)c1cc(-c2ccc3c(c2)OCO3)n[nH]1 the results were NR3A LBD binder 29.2*, ATG4B inh -10.6, NadD inh 19.1 and SENP1 inh 0.6.
CC1=NN(c2ccc(C)cc2)C(=O)/C1=C\C=C\c1ccccc1 was read as NR3A LBD binder -10.1, UCH37 DUB inh 1.0, ATG4B inh -4.2, NadD inh -4.1 and SENP1 inh -0.8.
For COc1ccc(OC)c(C=NN(CCC#N)C2=NS(=O)(=O)c3ccccc32)c1 the results were UCH37 DUB inh -10.0.
`C#CCn1cc(/C=N/NC(=O)c2cc3ccccc3o2)c2ccccc21` gave NR3A LBD binder 13.1*, ATG4B inh -15.3, NadD inh 1.2 and SENP1 inh -10.6.
COc1ccc(OC)c(/C=N/NC(=O)CCc2ccc(O)c(O)c2)c1 was read as NR3A LBD binder 21.9*, ATG4B inh -1.4, NadD inh 0.6 and SENP1 inh -3.1.
`CC(C)(O)C(=O)NN=Cc1ccc(OC/C=C/c2ccccc2)cc1` gave UCH37 DUB inh 4.3.
For COc1ccccc1NS(=O)(=O)c1ccc(NN=C/C=C/c2ccccc2[N+](=O)[O-])c([N+](=O)[O-])c1 the results were UCH37 DUB inh 11.6.
`CCN(CCNC(=O)Nc1ccc(Cl)cc1)c1ccccc1` gave NR3A LBD binder 22.3*, UCH37 DUB inh 2.8, ATG4B inh 15.4, NadD inh -4.4 and SENP1 inh 2.3.
For COc1ccc(-c2oc(N=CN3CCOCC3)c(C#N)c2-c2ccc(OC)cc2)cc1 the results were UCH37 DUB inh 3.5.
For CN(c1cccc(NC(=O)CN(c2ccc(C34CC5CC(CC(C5)C3)C4)cc2)S(C)(=O)=O)c1)S(C)(=O)=O the results were NR3A LBD binder 30.1*, UCH37 DUB inh 1.2, ATG4B inh -34.5, NadD inh 11.5 and SENP1 inh 2.2.
`CC(=NNC(=O)c1cccs1)c1ccc(N2CCOCC2)cc1` gave UCH37 DUB inh 2.3.
For CCOc1ccc(/C=N/n2c(COc3ccccc3)n[nH]c2=S)cc1OC the results were NR3A LBD binder 14.9*, ATG4B inh -6.3, NadD inh -1.9 and SENP1 inh 0.3.
For O=C(Nc1cccc(-c2cn3ccccc3n2)c1)c1cccc(Cl)c1 the results were NR3A LBD binder 15.8*, UCH37 DUB inh -10.6, ATG4B inh 25.1, NadD inh 0.9 and SENP1 inh -0.3.
